Data taken from ChEMBL document CHEMBL4024754, “Development of Potent, Protease-Resistant Agonists of the Parathyroid Hormone Receptor with Broad β Residue Distribution” (J Med Chem, 2017).
The source made the active and inactive calls. The rule behind the calls is not given here.

Experiments:
Type in all cases: functional, cell-based
[1] = target: T1, Parathyroid hormone/parathyroid hormone-related peptide receptor (Homo sapiens, UniProt Q03431); assay: Agonist activity at human PTH1 receptor expressed in human GP2.3 cells assessed as induction of cAMP after 12 to 20 mins by luciferase reporter gene assay; details: read-out: EC50
T1 sequence (Q03431 whole entry): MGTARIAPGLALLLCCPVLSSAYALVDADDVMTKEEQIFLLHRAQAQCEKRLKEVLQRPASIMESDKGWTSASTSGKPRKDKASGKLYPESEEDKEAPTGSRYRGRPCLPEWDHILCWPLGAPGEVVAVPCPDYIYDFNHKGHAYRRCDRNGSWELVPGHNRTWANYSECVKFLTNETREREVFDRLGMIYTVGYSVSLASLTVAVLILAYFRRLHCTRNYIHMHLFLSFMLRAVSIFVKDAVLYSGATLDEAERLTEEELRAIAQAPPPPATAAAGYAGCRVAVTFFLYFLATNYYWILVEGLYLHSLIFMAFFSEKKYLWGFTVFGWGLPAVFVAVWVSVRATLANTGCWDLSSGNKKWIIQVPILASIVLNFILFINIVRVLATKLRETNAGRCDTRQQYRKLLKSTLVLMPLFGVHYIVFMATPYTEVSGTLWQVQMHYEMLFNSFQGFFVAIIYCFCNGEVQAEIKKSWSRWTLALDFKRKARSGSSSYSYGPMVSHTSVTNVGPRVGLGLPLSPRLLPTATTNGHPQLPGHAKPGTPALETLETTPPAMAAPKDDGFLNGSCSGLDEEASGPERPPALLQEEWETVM

[2] = target: T2, Parathyroid hormone/parathyroid hormone-related peptide receptor (Homo sapiens) (UniProt Q03431); assay: Agonist activity at extracellular domain truncate human PTH1 receptor expressed in GD5 cells assessed as induction of cAMP after 12 to 20 mins by luciferase reporter gene assay
T2 sequence (whole entry): T1 sequence (Q03431 whole entry)
In short: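 HEK293-derived lines stably expressing Glosensor cAMP reporter plus full-length human PTHR1 (GP2.3) or ECD-truncated PTHR1 (GD5). Confluent monolayers preincubated at room temperature in CO2-independent medium with 0.5 mM D-luciferin until baseline stable (30 min), then varied agonist concentrations added. Maximal luminescence (12−20 min) used for sigmoidal variable-slope fits.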

[3] = target: T2, Parathyroid hormone/parathyroid hormone-related peptide receptor (Homo sapiens); assay: Agonist activity at human PTH1 receptor expressed in human GP2.3 cells assessed as induction of cAMP after 12 to 20 mins by luciferase reporter gene assay relative to PTH(1 to 34 residues)-NH2

What does the source list for `CC[C@H](C)[C@H](NC(=O)[C@H](CCC(=O)O)NC(=O)[C@H]1CCC[C@@H]1NC(=O)[C@@H](NC(=O)[C@@H](N)CO)C(C)C)C(=O)N[C@@H](CCC(N)=O)C(=O)N[C@@H](CC(C)C)C(=O)N[C@@H](CCSC)C(=O)N[C@@H](Cc1cnc[nH]1)C(=O)N[C@@H](CC(N)=O)C(=O)N[C@@H](CC(C)C)C(=O)NCC(=O)N[C@@H](CCCCN)C(=O)N[C@@H](Cc1cnc[nH]1)C(=O)N[C@@H](CC(C)C)C(=O)N[C@@H](CC(N)=O)C(=O)N[C@@H](CO)C(=O)N[C@@H](CCSC)C(=O)N[C@@H](CCC(=O)O)C(=O)N[C@@H](CCCNC(=N)N)C(=O)N[C@H](C(=O)N[C@@H](CCC(=O)O)C(=O)N[C@@H](Cc1c[nH]c2ccccc12)C(=O)N[C@@H](CC(C)C)C(=O)N[C@@H](CCCNC(=N)N)C(=O)N[C@@H](CCCCN)C(=O)N[C@@H](CCCCN)C(=O)N[C@@H](CC(C)C)C(=O)N[C@@H](CCC(N)=O)C(=O)N[C@@H](CC(=O)O)C(=O)N[C@H](C(=O)N[C@@H](Cc1cnc[nH]1)C(=O)N[C@@H](CC(N)=O)C(=O)N[C@@H](Cc1ccccc1)C(N)=O)C(C)C)C(C)C`?
EC50 [1]: 11.5 nM; Activity [2]: Active; fold change (FC) [3]: 126

For `CC[C@H](C)[C@H](NC(=O)[C@H](CCC(=O)O)NC(=O)[C@H](CO)NC(=O)[C@@H](NC(=O)[C@@H](N)CO)C(C)C)C(=O)N[C@@H](CCC(N)=O)C(=O)N[C@@H](CC(C)C)C(=O)N[C@H]1CCC[C@@H]1C(=O)N[C@@H](Cc1cnc[nH]1)C(=O)N[C@@H](CC(N)=O)C(=O)N[C@@H](CC(C)C)C(=O)NCC(=O)N[C@@H](CCCCN)C(=O)N[C@@H](Cc1cnc[nH]1)C(=O)N[C@@H](CC(C)C)C(=O)N[C@@H](CC(N)=O)C(=O)N[C@@H](CO)C(=O)N[C@@H](CCSC)C(=O)N[C@@H](CCC(=O)O)C(=O)N[C@@H](CCCNC(=N)N)C(=O)N[C@H](C(=O)N[C@@H](CCC(=O)O)C(=O)N[C@@H](Cc1c[nH]c2ccccc12)C(=O)N[C@@H](CC(C)C)C(=O)N[C@@H](CCCNC(=N)N)C(=O)N[C@@H](CCCCN)C(=O)N[C@@H](CCCCN)C(=O)N[C@@H](CC(C)C)C(=O)N[C@@H](CCC(N)=O)C(=O)N[C@@H](CC(=O)O)C(=O)N[C@H](C(=O)N[C@@H](Cc1cnc[nH]1)C(=O)N[C@@H](CC(N)=O)C(=O)N[C@@H](Cc1ccccc1)C(N)=O)C(C)C)C(C)C`, which EC50 [1] is on record?
Its EC50 is 9.74 nM.

What about the Activity [2] of the same compound?
The Activity was “Active”.

What about the fold change (FC) [3] of the same compound?
Its fold change (FC) is 107.

`CSCC[C@H](NC(=O)[C@H](CO)NC(=O)[C@H](CC(N)=O)NC(=O)[C@H](CC(C)C)NC(=O)[C@H](Cc1cnc[nH]1)NC(=O)[C@H](CCCCN)NC(=O)CNC(=O)[C@H](CC(C)C)NC(=O)[C@H](CC(N)=O)NC(=O)[C@H](Cc1cnc[nH]1)NC(=O)[C@H](CCSC)NC(=O)[C@H](CC(C)C)NC(=O)[C@H](CCC(N)=O)NC(=O)[C@H]1CCC[C@@H]1NC(=O)[C@H](CCC(=O)O)NC(=O)[C@H](CO)NC(=O)[C@@H](NC(=O)[C@@H](N)CO)C(C)C)C(=O)N[C@@H](CCC(=O)O)C(=O)N[C@@H](CCCNC(=N)N)C(=O)N[C@H](C(=O)N[C@@H](CCC(=O)O)C(=O)N[C@@H](Cc1c[nH]c2ccccc12)C(=O)N[C@@H](CC(C)C)C(=O)N[C@@H](CCCNC(=N)N)C(=O)N[C@@H](CCCCN)C(=O)N[C@@H](CCCCN)C(=O)N[C@@H](CC(C)C)C(=O)N[C@@H](CCC(N)=O)C(=O)N[C@@H](CC(=O)O)C(=O)N[C@H](C(=O)N[C@@H](Cc1cnc[nH]1)C(=O)N[C@@H](CC(N)=O)C(=O)N[C@@H](Cc1ccccc1)C(N)=O)C(C)C)C(C)C` was tested. Which EC50 [1] did it give?
The EC50 was 0.17 nM.

And the Activity [2]?
Its Activity is “Active”.

What about the fold change (FC) [3] of the same compound?
Its fold change (FC) is 1.9.
